Test results as given in ChEMBL document CHEMBL1154838, “Stolonoxides E and F, cytotoxic metabolites from the marine ascidian Stolonica socialis” (2010).

Legend:
Assay type in all cases: functional
MDA-MB-231 = test: Cytotoxicity against human MDA-MB-231 cells after 72 hrs by SRB assay; conditions: MDA-MB-231, 72 h; for CC50: read-out: LC50 (the source's name)
Summary of the method: (§1)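 Cells kept in RPMI with 10% fetal calf serum, 2 mM L-glutamine, 100 U/mL penicillin/streptomycin, 37 °C, 5% CO2. Triplicate cultures exposed 72 h to 10 concentrations, 10 to 0.0026 µg/mL. Fixed in 1% glutaraldehyde 15 min, stained with 0.4% SRB 30 min at room temperature, extracted in 10 mM trizma base, absorbance read at 490 nm. GI50 from NCI algorithm, corrected for starting cell count. Doxorubicin positive control, DMSO vehicle.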

HT-29 = test: Cytotoxicity against human HT-29 cells after 72 hrs by SRB assay; conditions: HT-29, 72 h; summary of the method: as §1
A549 = test: Cytotoxicity against human A549 cells after 72 hrs by SRB assay; conditions: A549, 72 h; summary of the method: as §1

SMILES	GI50 (MDA-MB-231) [µM]	TGI (MDA-MB-231) [µM]	CC50 (MDA-MB-231) [µM]	GI50 (HT-29) [µM]	LC50 (concentration killing 50% of starting cells) (HT-29) [µM]	TGI (HT-29) [µM]	GI50 (A549) [µM]	LC50 (A549) [µM]	TGI (A549) [µM]
O=C(O)C[C@@H]1CC[C@@H]([C@@H]2CC[C@@H](CCCCCCC3\C=C/C=C\C=C/C3)O2)OO1 (stereo not given in full) [STOLONOXIDE E]	4.94	5.44	6.18	3.96	6.67	5.19	7.91	8.65	8.16
COc1cccc2c1C(=O)c1c(O)c3c(c(O)c1C2=O)C[C@@](O)(C(=O)CO)C[C@@H]3O[C@H]1C[C@H](N)[C@H](O)[C@H](C)O1 [DOXORUBICIN]	0.038	0.31	2.41	0.066	–	0.4	0.062	–	0.26
O=C(O)C[C@@H]1CC[C@@H]([C@H]2CC[C@H](CCCCCCC3\C=C/C=C\C=C/C3)O2)OO1 (stereo not given in full) [STOLONOXIDE F]	4.7	5.44	6.18	2.72	3.71	3.21	5.44	6.67	5.93
